{"source": "the RNAGym collection of RNA variant scans (doi:10.1126/science.aae0568)", "parents": {"B1": {"name": "tRNA (parent)", "chain": "GUUCCGUUGGCGUAAUGGUAACGCGUCUCCCUCCUAAGGAGAAGACUGCGGGUUCGAGUCCCGUACGGAACG"}}, "note": "Fewer inactive variants are shown than the library holds."}
{"variants_of": "B1", "experiment": "yeast fitness relative to wild type (ratio to wild type); higher = fitter; tRNA-Arg(CCU), competitive growth, 37 C, YPD", "method_in_brief": "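Amplicons of the tRNA-Arg(CCU) gene were sequenced, 100-nucleotide paired-end, from the start population and from each end population of a pooled yeast competition. The competition, in six parallel replicates, lasted 24 hours in YPD at 37°C. Fitness relative to wild type was calculated from changes in genotype frequencies. Genotypes had to have ≥ 100 starting reads, and estimates < 0.5 were set to 0.5.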"}
{"variant": "U47A G51A C55U", "yeast fitness": 0.642}
{"variant": "C46U U54C G58C G67A", "yeast fitness": "≤ 0.5"}
{"variant": "C46U A65U", "yeast fitness": 0.883}
{"variant": "C46G C55G A69G", "yeast fitness": "≤ 0.5"}
{"variant": "U47A", "yeast fitness": 0.99}
{"variant": "U47C", "yeast fitness": 1}
{"variant": "C46A G48C U59G", "yeast fitness": 0.534}
{"variant": "A45U G50A C55G A70U", "yeast fitness": "≤ 0.5"}
{"variant": "U47A G52C", "yeast fitness": 0.581}
{"variant": "U47A G52A", "yeast fitness": 0.821}
{"variant": "C46U C49G G51C C66G", "yeast fitness": "≤ 0.5"}
{"variant": "C46U C61U G67A", "yeast fitness": 0.535}
{"variant": "C46A U53A", "yeast fitness": 0.738}
{"variant": "C46A G52A", "yeast fitness": 0.816}
{"variant": "A45U U47A C60G", "yeast fitness": "≤ 0.5"}
{"variant": "C46A C49A C61A", "yeast fitness": "≤ 0.5"}
{"variant": "C46U C49U U53C", "yeast fitness": 0.703}
{"variant": "C46A U59C", "yeast fitness": 0.898}
{"variant": "C46A U59G", "yeast fitness": 1.06}
{"variant": "C46U C60A A69U", "yeast fitness": 0.57}
{"variant": "A45U U53G G67A", "yeast fitness": "≤ 0.5"}
{"variant": "C46U G50A C61U", "yeast fitness": 0.749}
{"variant": "C46G C66U", "yeast fitness": 0.928}
{"variant": "C46G C66G", "yeast fitness": 0.986}
{"variant": "C46U C61G A70C", "yeast fitness": "≤ 0.5"}
{"variant": "C46A C49A A70C", "yeast fitness": "≤ 0.5"}
{"variant": "C46A A57C C60A", "yeast fitness": "≤ 0.5"}
{"variant": "U47A G67C", "yeast fitness": 0.88}
{"variant": "U47A G67A", "yeast fitness": 0.765}
{"variant": "U47A C55A G68A", "yeast fitness": 0.532}
{"variant": "C46G U59C", "yeast fitness": 1.05}
{"variant": "C46G C55G", "yeast fitness": 0.722}
{"variant": "C46A C49U", "yeast fitness": 0.958}
{"variant": "C46A C49G", "yeast fitness": 0.746}
{"variant": "C46G G48C", "yeast fitness": 1.02}
{"variant": "A45U U54C U64A A69U", "yeast fitness": "≤ 0.5"}
{"variant": "A45U G48C", "yeast fitness": 0.857}
{"variant": "C46G C60A G67U", "yeast fitness": 0.536}
{"variant": "C46U C49G G68A", "yeast fitness": 0.64}
{"variant": "C46G U59G C61G", "yeast fitness": "≤ 0.5"}
{"variant": "C46U C61G C66U A69U", "yeast fitness": "≤ 0.5"}
{"variant": "C46U U54C G68A", "yeast fitness": "≤ 0.5"}
{"variant": "C46G G52A C66U", "yeast fitness": 0.631}
{"variant": "A45U G50A G63A G68C A69U", "yeast fitness": "≤ 0.5"}
{"variant": "C46A G63C", "yeast fitness": 0.995}
{"variant": "C46G A57C G58A G67A", "yeast fitness": "≤ 0.5"}
{"variant": "A45U G51C G68A", "yeast fitness": "≤ 0.5"}
{"variant": "C46G C62G A69G", "yeast fitness": 0.733}
{"variant": "C46U U54C A69C", "yeast fitness": 0.778}
{"variant": "C46U G63A A69C", "yeast fitness": 0.833}
{"variant": "A45U U59G", "yeast fitness": 0.66}
{"variant": "A45U U59C", "yeast fitness": 0.897}
{"variant": "C46U C49A C60A A70C", "yeast fitness": "≤ 0.5"}
{"variant": "A45U G48C A57C G67U", "yeast fitness": "≤ 0.5"}
{"variant": "C46G G51C A70C", "yeast fitness": "≤ 0.5"}
{"variant": "U47A A70U", "yeast fitness": 1.06}
{"variant": "U47A A70G", "yeast fitness": 0.921}
{"variant": "C46G G67C", "yeast fitness": 0.86}
{"variant": "C46G G67A", "yeast fitness": 0.912}
{"variant": "C46G C49G C62A", "yeast fitness": 0.61}
{"variant": "U47A U54C", "yeast fitness": 0.811}
{"variant": "C46U A70C", "yeast fitness": 0.976}
{"variant": "U47A C61U A70C", "yeast fitness": 0.558}
{"variant": "A45U C62U", "yeast fitness": 1.07}
{"variant": "A45U C62G", "yeast fitness": 0.837}
{"variant": "C46G U54A C62U", "yeast fitness": "≤ 0.5"}
{"variant": "A45U G56C", "yeast fitness": 0.714}
{"variant": "C46U C62A", "yeast fitness": 0.684}
{"variant": "C46U C62U", "yeast fitness": 1}
{"variant": "C46G A57C", "yeast fitness": 0.61}
{"variant": "C46G A57U", "yeast fitness": 0.907}
{"variant": "C46G G51A", "yeast fitness": 0.766}
{"variant": "C46G G51C", "yeast fitness": 0.591}
{"variant": "C46U C55A", "yeast fitness": 0.587}
{"variant": "A45U G52C", "yeast fitness": 0.642}
{"variant": "U47A C55G C66G", "yeast fitness": 0.639}
{"variant": "C46U G56C A69U", "yeast fitness": 0.54}
{"variant": "C46G A69C", "yeast fitness": 0.972}
{"variant": "C46G A69U", "yeast fitness": 1.03}
{"variant": "A45U C62U C66U", "yeast fitness": 0.704}
{"variant": "U47C A57G C62U", "yeast fitness": "≤ 0.5"}
{"variant": "A45U C62G A65G", "yeast fitness": 0.913}
{"variant": "A45U C62U G63C", "yeast fitness": "≤ 0.5"}
{"variant": "U47A A65C", "yeast fitness": 0.82}
{"variant": "U47A A65U", "yeast fitness": 0.68}
{"variant": "C46G G48C A65U G68A", "yeast fitness": "≤ 0.5"}
{"variant": "A45U G67A", "yeast fitness": 0.767}
{"variant": "C46A G67A", "yeast fitness": 0.88}
{"variant": "A45U G50A", "yeast fitness": 1.01}
{"variant": "C46U C49A A65U", "yeast fitness": 0.554}
{"variant": "C46G C60A", "yeast fitness": 0.576}
{"variant": "C46G U53A A65C", "yeast fitness": "≤ 0.5"}
{"variant": "A45U G68A A70C", "yeast fitness": 0.641}
{"variant": "C46A G56A C61A", "yeast fitness": 0.603}
{"variant": "U47A C61G", "yeast fitness": 0.69}
{"variant": "U47A C61A", "yeast fitness": 0.769}
{"variant": "C46G G63C G67A A70G", "yeast fitness": "≤ 0.5"}
{"variant": "C46G A65U", "yeast fitness": 0.992}
{"variant": "C46G A65G", "yeast fitness": 0.897}
{"variant": "C46G A65C", "yeast fitness": 0.97}
{"variant": "C46G G56A A57C C61U", "yeast fitness": 0.575}
{"variant": "C46U G48A C55U U59A", "yeast fitness": "≤ 0.5"}
{"variant": "C46A U64G", "yeast fitness": 0.82}
{"variant": "C46G U59C G68C", "yeast fitness": "≤ 0.5"}
{"variant": "C46A C62U", "yeast fitness": 1.02}
{"variant": "C46U G52A U59C", "yeast fitness": 0.631}
{"variant": "C46A A57G G68A", "yeast fitness": 0.605}
{"variant": "C46A C49G C55U", "yeast fitness": 0.563}
{"variant": "U47A G63A", "yeast fitness": 0.823}
{"variant": "A45U U53C", "yeast fitness": 0.793}
{"variant": "U47A U64A", "yeast fitness": 0.677}
{"variant": "C46U U53C", "yeast fitness": 0.854}
{"variant": "U47A A65C C66G", "yeast fitness": "≤ 0.5"}
{"variant": "U47C A65C", "yeast fitness": 1.04}
{"variant": "C46A C62U A69C", "yeast fitness": 0.69}
{"variant": "C46U G58C C60A", "yeast fitness": 0.637}
{"variant": "C46A C55A A65C", "yeast fitness": 0.533}
{"variant": "C46A U47G C49A G52A G58C U64G A65G", "yeast fitness": "≤ 0.5"}
{"variant": "A45U G68U", "yeast fitness": 0.836}
{"variant": "A45U G68A", "yeast fitness": 0.926}
{"variant": "A45U G68C", "yeast fitness": 0.66}
{"variant": "C46A A65C", "yeast fitness": 0.973}
{"variant": "C46A A65U", "yeast fitness": 0.843}
{"variant": "C46G C49U A65U A69C", "yeast fitness": "≤ 0.5"}
{"variant": "A45U C61U", "yeast fitness": 0.974}
{"variant": "A45U C61G C66U", "yeast fitness": 0.53}
{"variant": "C46A G63A G67A", "yeast fitness": 0.552}
{"variant": "C46U A69U", "yeast fitness": 1.03}
{"variant": "C46U A69C", "yeast fitness": 0.976}
{"variant": "U47A C62U", "yeast fitness": 0.842}
{"variant": "U47A C62A", "yeast fitness": 0.683}
{"variant": "A45U U53C G67A A69C", "yeast fitness": 0.635}
{"variant": "C46U A57C U64C", "yeast fitness": "≤ 0.5"}
{"variant": "C46A G58A", "yeast fitness": 0.837}
{"variant": "A45U G56A A69C", "yeast fitness": 0.766}
{"variant": "A45U G50U G68C A69U", "yeast fitness": "≤ 0.5"}
{"variant": "U47C A57G A65U C66A A69C", "yeast fitness": "≤ 0.5"}
{"variant": "U47A C66U", "yeast fitness": 0.872}
{"variant": "C46G C49A U54C G58C", "yeast fitness": "≤ 0.5"}
{"variant": "C46U U54C G56A", "yeast fitness": 0.642}
{"variant": "C46A U47A", "yeast fitness": 1.04}
{"variant": "C46G C49A G67A", "yeast fitness": 0.606}
{"variant": "C46G C49A G67C", "yeast fitness": "≤ 0.5"}
{"variant": "C46U G50C C55A G63A C66U", "yeast fitness": "≤ 0.5"}
{"variant": "C46U G50A G56C C62A C66U", "yeast fitness": 0.582}
{"variant": "U47A U53A", "yeast fitness": 0.557}
{"variant": "C46A G48C", "yeast fitness": 0.924}
{"variant": "C46A G48A U64G", "yeast fitness": 0.951}
{"variant": "A45U G52A U64C A69U", "yeast fitness": "≤ 0.5"}
{"variant": "U47C A57U", "yeast fitness": 0.623}
{"variant": "A45U C66G", "yeast fitness": 0.617}
{"variant": "C46A U64A A65C", "yeast fitness": 0.978}
{"variant": "C46U C61A", "yeast fitness": 0.83}
{"variant": "C46U C61U", "yeast fitness": 0.956}
{"variant": "C46U G63C", "yeast fitness": 0.753}
{"variant": "C46G G48C U64G", "yeast fitness": "≤ 0.5"}
{"variant": "C46U C49G", "yeast fitness": 0.997}
{"variant": "C46G C61G C62A", "yeast fitness": "≤ 0.5"}
{"variant": "C46U A69U A70G", "yeast fitness": 0.761}
{"variant": "U47A U59A U64G", "yeast fitness": "≤ 0.5"}
{"variant": "C46U A57U", "yeast fitness": 1}
{"variant": "C46G C49A G68C A69G", "yeast fitness": "≤ 0.5"}
{"variant": "C46A G68A A70C", "yeast fitness": 1.11}
{"variant": "C46U C61A G67A", "yeast fitness": 0.568}
{"variant": "C46G C61G A65C", "yeast fitness": 0.574}
{"variant": "C46U C66G", "yeast fitness": 0.949}
{"variant": "C46U C66A", "yeast fitness": 0.853}
